Measured values taken from ChEMBL document CHEMBL1153580, “Synthesis and pharmacological investigation of 3-(substituted 1-phenylethanone)-4-(substituted phenyl)-1, 2, 3, 4-tetrahydropyrimidine-5-carboxylates” (Eur J Med Chem, 2009).

tested on: Rattus norvegicus; test: Antihypertensive activity in Norwegian albino rat assessed as inhibition of DOCA salt-induced diastolic blood pressure at 10 mg/kg, po after 120 mins by invasive carotid artery cannulation method; type: functional; conditions: 2 h
Summary of the method: (§1)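 Male rats (200–250 g), uninephrectomized and given DOCA s.c. (30–50 mg/kg/week) with 1% NaCl drinking water. Anesthetized with pentobarbital (35 mg/kg i.p.); left carotid artery cannulated and exteriorized. After recovery and a baseline reading, compound given orally by feeding needle. Diastolic pressure recorded via transducer at 15, 30, 60, 120 and 180 min. Mean ± S.E.M.; repeated-measures ANOVA.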

| SMILES | inhibition in vivo at 10 mg/kg [%] |
| --- | --- |
| CCOC(=O)C1=C(C)NC(OC)N(CC(=O)c2ccc(Cl)cc2)C1c1ccc(C)cc1 (configuration not stated) | 30.4 |
| CCOC(=O)C1=C(C)NC(OC)N(CC(=O)c2ccccc2)C1c1ccc(OC)cc1 (configuration not stated) | 30.9 |

tested on: Rattus norvegicus; test: Antihypertensive activity in Norwegian albino rat assessed as inhibition of DOCA salt-induced diastolic blood pressure at 10 mg/kg, po after 180 mins by invasive carotid artery cannulation method; type: functional; conditions: 3 h; summary of the method: as §1

| SMILES | inhibition in vivo at 10 mg/kg [%] |
| --- | --- |
| CCOC(=O)C1=C(C)NC(OC)N(CC(=O)c2ccc(Cl)cc2)C1c1ccc(C)cc1 (configuration not stated) | 37.8 |
| CCOC(=O)C1=C(C)NC(OC)N(CC(=O)c2ccccc2)C1c1ccc(OC)cc1 (configuration not stated) | 37.9 |

tested on: Rattus norvegicus; test: Antihypertensive activity in Norwegian albino rat assessed as inhibition of DOCA salt-induced diastolic blood pressure at 10 mg/kg, po after 240 mins by invasive carotid artery cannulation method; type: functional; conditions: 4 h

| SMILES | inhibition in vivo at 10 mg/kg [%] |
| --- | --- |
| CCOC(=O)C1=C(C)NC(OC)N(CC(=O)c2ccc(Cl)cc2)C1c1ccc(C)cc1 (configuration not stated) | 47.8 |
| CCOC(=O)C1=C(C)NC(OC)N(CC(=O)c2ccccc2)C1c1ccc(OC)cc1 (configuration not stated) | 48.2 |

tested on: Rattus norvegicus; test: Antiinflammatory activity in Norwegian albino rat assessed as inhibition of carrageenan-induced paw edema at 100 mg/kg, po after administered 60 mins prior to carrageenan-challenge measured after 1 hr; type: functional; conditions: not given
Summary of the method: (§2)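 Compound given orally as 100 mg/kg suspension in 0.5% CMC. 60 min later, carrageenan injected sub-plantar into the left hind paw. Paw volume measured within 30 s of injection, then at 1–5 h. % inhibition = [1−(Dt/Dc)]×100, where Dt and Dc are mean relative paw-volume changes in test and control. ANOVA.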

| SMILES | inhibition in vivo at 100 mg/kg [%] |
| --- | --- |
| CCOC(=O)C1=C(C)NC(OC)N(CC(=O)c2ccc(Cl)cc2)C1c1ccc(C)cc1 (configuration not stated) | 37.1 |
| CCOC(=O)C1=C(C)NC(OC)N(CC(=O)c2ccccc2)C1c1ccc(OC)cc1 (configuration not stated) | 38.8 |

tested on: Rattus norvegicus; test: Antiinflammatory activity in Norwegian albino rat assessed as inhibition of carrageenan-induced paw edema at 100 mg/kg, po after administered 60 mins prior to carrageenan-challenge measured after 3 hrs; type: functional; conditions: not given; summary of the method: as §2

| SMILES | inhibition in vivo at 100 mg/kg [%] |
| --- | --- |
| CCOC(=O)C1=C(C)NC(OC)N(CC(=O)c2ccc(Cl)cc2)C1c1ccc(C)cc1 (configuration not stated) | 38.8 |
| CCOC(=O)C1=C(C)NC(OC)N(CC(=O)c2ccccc2)C1c1ccc(OC)cc1 (configuration not stated) | 40.5 |

tested on: Rattus norvegicus; test: Antiinflammatory activity in Norwegian albino rat assessed as inhibition of carrageenan-induced paw edema at 100 mg/kg, po after administered 60 mins prior to carrageenan-challenge measured after 5 hrs; type: functional; conditions: not given; summary of the method: as §2

| SMILES | inhibition in vivo at 100 mg/kg [%] |
| --- | --- |
| CCOC(=O)C1=C(C)NC(OC)N(CC(=O)c2ccc(Cl)cc2)C1c1ccc(C)cc1 (configuration not stated) | 47.3 |
| CCOC(=O)C1=C(C)NC(OC)N(CC(=O)c2ccccc2)C1c1ccc(OC)cc1 (configuration not stated) | 52.6 |

tested on: Mus musculus; test: Analgesic activity against acetic acid-induced writhing in Swiss albino mouse assessed as protection at 20 mg/kg, po; type: functional; conditions: not given
Summary of the method: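 Swiss albino mice (25–30 g), six per group, habituated 30 min individually in the test cage. Compound in 1% CMC given p.o. at 20 mg/kg. 1 h later, acetic acid injected i.p.; writhes (arching of back, body elongation, hind-limb extension) counted 5–15 min after injection. % inhibition = (n−n′)/n×100, where n and n′ are mean writhes in control and test.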

| SMILES | Activity [%] |
| --- | --- |
| CCOC(=O)C1=C(C)NC(OC)N(CC(=O)c2ccc(Cl)cc2)C1c1ccc(C)cc1 (configuration not stated) | 53.17 |
| CCOC(=O)C1=C(C)NC(OC)N(CC(=O)c2ccccc2)C1c1ccc(OC)cc1 (configuration not stated) | 59.76 |

tested on: Rattus norvegicus; test: Gastrointestinal toxicity in albino rat assessed as ulcerogenic index at 50 mg/kg, po; type: organism-based; design: dose 50 mg/kg, route oral; conditions: in vivo
Summary of the method: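 Albino rats (150–200 g), six per group, food but not water withheld 24 h. Compound given p.o. at 50 mg/kg; controls received 1% methyl cellulose. Rats fed 17 h, then killed; stomach opened along greater curvature and examined under 4× magnifier. Lesions scored as large (>2 mm), small (1–2 mm) or punctiform (<1 mm). Severity index = treated mean score minus control mean score.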

| SMILES | UI |
| --- | --- |
| CCOC(=O)C1=C(C)NC(OC)N(CC(=O)c2ccc(Cl)cc2)C1c1ccc(C)cc1 (configuration not stated) | 0.76 |
| CCOC(=O)C1=C(C)NC(OC)N(CC(=O)c2ccccc2)C1c1ccc(OC)cc1 (configuration not stated) | 0.75 |

tested on: Rattus norvegicus; test: Antihypertensive activity in Norwegian albino rat assessed as inhibition of DOCA salt-induced systolic blood pressure at 10 mg/kg, po after 420 mins by non-invasive tail-cuff method; type: functional; conditions: Artery, 7 h
Summary of the method: (§3)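 Male rats (200–250 g), uninephrectomized under pentobarbital (50 mg/kg i.p.); one week later DOCA s.c. 30–50 mg/kg/week, with 1% w/v NaCl in drinking water. Groups of six, trained in restrainer, tail warmed at 33–34 °C. Compound in 0.5% CMC, 10 mg/kg orally. Systolic pressure read by tail-cuff before dosing and from 1 h after; three readings averaged. ANOVA.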

| SMILES | inhibition in vivo at 10 mg/kg [%] |
| --- | --- |
| CCOC(=O)C1=C(C)NC(OC)N(CC(=O)c2ccc(Cl)cc2)C1c1ccc(C)cc1 (configuration not stated) | 44 |
| CCOC(=O)C1=C(C)NC(OC)N(CC(=O)c2ccccc2)C1c1ccc(OC)cc1 (configuration not stated) | 45 |

tested on: Rattus norvegicus; test: Antihypertensive activity in Norwegian albino rat assessed as inhibition of DOCA salt-induced systolic blood pressure at 10 mg/kg, po after 15 mins by non-invasive tail-cuff method; type: functional; conditions: Artery, 0.25 h

| SMILES | inhibition in vivo at 10 mg/kg [%] |
| --- | --- |
| CCOC(=O)C1=C(C)NC(OC)N(CC(=O)c2ccc(Cl)cc2)C1c1ccc(C)cc1 (configuration not stated) | 1.61 |
| CCOC(=O)C1=C(C)NC(OC)N(CC(=O)c2ccccc2)C1c1ccc(OC)cc1 (configuration not stated) | 1.57 |

tested on: Rattus norvegicus; test: Antihypertensive activity in Norwegian albino rat assessed as inhibition of DOCA salt-induced systolic blood pressure at 10 mg/kg, po after 30 mins by non-invasive tail-cuff method; type: functional; conditions: Artery, 0.5 h

| SMILES | inhibition in vivo at 10 mg/kg [%] |
| --- | --- |
| CCOC(=O)C1=C(C)NC(OC)N(CC(=O)c2ccc(Cl)cc2)C1c1ccc(C)cc1 (configuration not stated) | 11.1 |
| CCOC(=O)C1=C(C)NC(OC)N(CC(=O)c2ccccc2)C1c1ccc(OC)cc1 (configuration not stated) | 6.58 |

tested on: Rattus norvegicus; test: Antihypertensive activity in Norwegian albino rat assessed as inhibition of DOCA salt-induced systolic blood pressure at 10 mg/kg, po after 60 mins by non-invasive tail-cuff method; type: functional; conditions: Artery, 1 h; summary of the method: as §3

| SMILES | inhibition in vivo at 10 mg/kg [%] |
| --- | --- |
| CCOC(=O)C1=C(C)NC(OC)N(CC(=O)c2ccc(Cl)cc2)C1c1ccc(C)cc1 (configuration not stated) | 13.8 |
| CCOC(=O)C1=C(C)NC(OC)N(CC(=O)c2ccccc2)C1c1ccc(OC)cc1 (configuration not stated) | 13.7 |

tested on: Rattus norvegicus; test: Antihypertensive activity in Norwegian albino rat assessed as inhibition of DOCA salt-induced systolic blood pressure at 10 mg/kg, po after 120 mins by non-invasive tail-cuff method; type: functional; conditions: Artery, 2 h; summary of the method: as §3

| SMILES | inhibition in vivo at 10 mg/kg [%] |
| --- | --- |
| CCOC(=O)C1=C(C)NC(OC)N(CC(=O)c2ccc(Cl)cc2)C1c1ccc(C)cc1 (configuration not stated) | 24 |
| CCOC(=O)C1=C(C)NC(OC)N(CC(=O)c2ccccc2)C1c1ccc(OC)cc1 (configuration not stated) | 20.4 |

tested on: Rattus norvegicus; test: Antihypertensive activity in Norwegian albino rat assessed as inhibition of DOCA salt-induced systolic blood pressure at 10 mg/kg, po after 180 mins by non-invasive tail-cuff method; type: functional; conditions: Artery, 3 h; summary of the method: as §3

| SMILES | inhibition in vivo at 10 mg/kg [%] |
| --- | --- |
| CCOC(=O)C1=C(C)NC(OC)N(CC(=O)c2ccc(Cl)cc2)C1c1ccc(C)cc1 (configuration not stated) | 28 |
| CCOC(=O)C1=C(C)NC(OC)N(CC(=O)c2ccccc2)C1c1ccc(OC)cc1 (configuration not stated) | 28 |

tested on: Rattus norvegicus; test: Antihypertensive activity in Norwegian albino rat assessed as inhibition of DOCA salt-induced systolic blood pressure at 10 mg/kg, po after 240 mins by non-invasive tail-cuff method; type: functional; conditions: Artery, 4 h; summary of the method: as §3

| SMILES | inhibition in vivo at 10 mg/kg [%] |
| --- | --- |
| CCOC(=O)C1=C(C)NC(OC)N(CC(=O)c2ccc(Cl)cc2)C1c1ccc(C)cc1 (configuration not stated) | 36.8 |
| CCOC(=O)C1=C(C)NC(OC)N(CC(=O)c2ccccc2)C1c1ccc(OC)cc1 (configuration not stated) | 36 |

tested on: Rattus norvegicus; test: Antihypertensive activity in Norwegian albino rat assessed as inhibition of DOCA salt-induced systolic blood pressure at 10 mg/kg, po after 300 mins by non-invasive tail-cuff method; type: functional; conditions: Artery, 5 h; summary of the method: as §3

| SMILES | inhibition in vivo at 10 mg/kg [%] |
| --- | --- |
| CCOC(=O)C1=C(C)NC(OC)N(CC(=O)c2ccc(Cl)cc2)C1c1ccc(C)cc1 (configuration not stated) | 39.5 |
| CCOC(=O)C1=C(C)NC(OC)N(CC(=O)c2ccccc2)C1c1ccc(OC)cc1 (configuration not stated) | 41.4 |

tested on: Rattus norvegicus; test: Antihypertensive activity in Norwegian albino rat assessed as inhibition of DOCA salt-induced systolic blood pressure at 10 mg/kg, po after 360 mins by non-invasive tail-cuff method; type: functional; conditions: Artery, 6 h; summary of the method: as §3

| SMILES | inhibition in vivo at 10 mg/kg [%] |
| --- | --- |
| CCOC(=O)C1=C(C)NC(OC)N(CC(=O)c2ccc(Cl)cc2)C1c1ccc(C)cc1 (configuration not stated) | 42 |
| CCOC(=O)C1=C(C)NC(OC)N(CC(=O)c2ccccc2)C1c1ccc(OC)cc1 (configuration not stated) | 42.9 |

tested on: Rattus norvegicus; test: Antihypertensive activity in Norwegian albino rat assessed as inhibition of DOCA salt-induced systolic blood pressure at 10 mg/kg, po after 480 mins by non-invasive tail-cuff method; type: functional; conditions: Artery, 8 h; summary of the method: as §3

| SMILES | inhibition in vivo at 10 mg/kg [%] |
| --- | --- |
| CCOC(=O)C1=C(C)NC(OC)N(CC(=O)c2ccc(Cl)cc2)C1c1ccc(C)cc1 (configuration not stated) | 45.7 |
| CCOC(=O)C1=C(C)NC(OC)N(CC(=O)c2ccccc2)C1c1ccc(OC)cc1 (configuration not stated) | 45.9 |

tested on: Rattus norvegicus; test: Antihypertensive activity in Norwegian albino rat assessed as inhibition of DOCA salt-induced diastolic blood pressure at 10 mg/kg, po after 15 mins by invasive carotid artery cannulation method; type: functional; conditions: 0.25 h; summary of the method: as §1

| SMILES | inhibition in vivo at 10 mg/kg [%] |
| --- | --- |
| CCOC(=O)C1=C(C)NC(OC)N(CC(=O)c2ccc(Cl)cc2)C1c1ccc(C)cc1 (configuration not stated) | 2.35 |
| CCOC(=O)C1=C(C)NC(OC)N(CC(=O)c2ccccc2)C1c1ccc(OC)cc1 (configuration not stated) | 2.3 |

tested on: Rattus norvegicus; test: Antihypertensive activity in Norwegian albino rat assessed as inhibition of DOCA salt-induced diastolic blood pressure at 10 mg/kg, po after 30 mins by invasive carotid artery cannulation method; type: functional; conditions: 0.5 h; summary of the method: as §1

| SMILES | inhibition in vivo at 10 mg/kg [%] |
| --- | --- |
| CCOC(=O)C1=C(C)NC(OC)N(CC(=O)c2ccc(Cl)cc2)C1c1ccc(C)cc1 (configuration not stated) | 10.5 |
| CCOC(=O)C1=C(C)NC(OC)N(CC(=O)c2ccccc2)C1c1ccc(OC)cc1 (configuration not stated) | 10.6 |

tested on: Rattus norvegicus; test: Antihypertensive activity in Norwegian albino rat assessed as inhibition of DOCA salt-induced diastolic blood pressure at 10 mg/kg, po after 60 mins by invasive carotid artery cannulation method; type: functional; conditions: 1 h; summary of the method: as §1

| SMILES | inhibition in vivo at 10 mg/kg [%] |
| --- | --- |
| CCOC(=O)C1=C(C)NC(OC)N(CC(=O)c2ccc(Cl)cc2)C1c1ccc(C)cc1 (configuration not stated) | 22.5 |
| CCOC(=O)C1=C(C)NC(OC)N(CC(=O)c2ccccc2)C1c1ccc(OC)cc1 (configuration not stated) | 22.9 |
